In ChEMBL document CHEMBL3785064, “Cylindrofridins A-C, Linear Cylindrocyclophane-Related Alkylresorcinols from the Cyanobacterium Cylindrospermum stagnale” (J Nat Prod, 2016):
Converted amounts (≈) assume the structure as drawn.

Experiments:
Streptococcus pneumoniae = test: Antibacterial activity against Streptococcus pneumoniae ATCC 49619 after 24 hrs; type: functional; conditions: ATCC 49619, 24 h
Pseudomonas aeruginosa = test: Antibacterial activity against Pseudomonas aeruginosa isolate 22 V143708 after 24 hrs; type: functional; conditions: isolate 22 V143708, 24 h
Staphylococcus aureus = test: Antibacterial activity against methicillin-resistant Staphylococcus aureus isolate 1 B690208 after 24 hrs; type: functional; conditions: isolate 1 B690208, 24 h
In short: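 MIC determined against MRSA; vancomycin and fusidic acid served as positive controls.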

Escherichia coli = test: Antibacterial activity against Escherichia coli isolate 13 V676803 after 24 hrs; type: functional; conditions: isolate 13 V676803, 24 h
HaCaT = test: Cytotoxicity against human HaCaT cells by Cell titre-blue assay; type: cell-based
In short: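 Nontumorigenic human keratinocyte HaCaT cells were tested with mitoxantrone as the positive control, and results are reported as IC50 in μM.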

Klebsiella pneumoniae = test: Antibacterial activity against Klebsiella pneumoniae isolate 18 B224106 after 24 hrs; type: functional; conditions: isolate 18 B224106, 24 h

SMILES	MIC (Streptococcus pneumoniae) [µM]	MIC (Pseudomonas aeruginosa) [µM]	MIC (Staphylococcus aureus) [µM]	MIC (Escherichia coli) [µM]	IC50 (HaCaT) [µM]	MIC (Klebsiella pneumoniae) [µM]
CCCCC(Cl)CCCC[C@H](C)[C@@H](O)c1cc(O)c([C@@H](CCCC)CCCC[C@H](C)[C@@H](OC(C)=O)c2cc(O)cc(O)c2)c(O)c1 (some centres undefined)	> 75	> 75	> 75	> 75	25	> 75
CN[C@@H](CC(C)C)C(=O)N[C@H]1C(=O)N[C@@H](CC(N)=O)C(=O)N[C@H]2C(=O)N[C@H]3C(=O)N[C@H](C(=O)N[C@@H](C(=O)O)c4cc(O)cc(O)c4-c4cc3ccc4O)[C@H](O)c3ccc(c(Cl)c3)Oc3cc2cc(c3O[C@H]2O[C@@H](CO)[C@H](O)[C@@H](O)[C@@H]2O[C@@H]2C[C@@](C)(N)[C@@H](O)[C@@H](C)O2)Oc2ccc(cc2Cl)[C@H]1O	3.8 (≈ 5.51 µg/mL)	–	–	–	–	–
CCCCC(Cl)CCCC[C@H](C)[C@@H](OC(C)=O)c1cc(O)cc(O)c1 (some centres undefined)	17 (≈ 6.31 µg/mL)	> 135	8.6 (≈ 3.19 µg/mL)	> 135	100	> 135
CCCC[C@H]1CCCC[C@H](C)[C@@H](O)c2cc(O)c(c(O)c2)[C@@H](CCCC)CCCC[C@H](C)[C@@H](OC(C)=O)c2cc(O)c1c(O)c2	0.3 (≈ 0.188 µg/mL)	> 80	0.1 (≈ 0.0627 µg/mL)	> 80	2.9	> 80
O=C1c2c(O)ccc(O)c2C(=O)c2c(NCCNCCO)ccc(NCCNCCO)c21 [MITOXANTRONE]	–	–	–	–	3.9	–
CCCC[C@H]1CCCC[C@H](C)[C@@H](O)c2cc(O)c(c(O)c2)[C@@H](CCCC)CCCC[C@H](C)[C@@H](O)c2cc(O)c1c(O)c2 [CYLINDROCYCLOPHANE A]	0.3 (≈ 0.175 µg/mL)	> 85	0.1 (≈ 0.0585 µg/mL)	> 85	5	> 85
CCCCC(Cl)CCCC[C@H](C)[C@@H](OC(C)=O)c1cc(O)c([C@@H](CCCC)CCCC[C@H](C)[C@@H](OC(C)=O)c2cc(O)cc(O)c2)c(O)c1 (some centres undefined)	> 71	> 71	> 71	> 71	25	> 71
CCCC[C@H]1CCCC[C@H](C)[C@@H](OC(C)=O)c2cc(O)c(c(O)c2)[C@@H](CCCC)CCCC[C@H](C)[C@@H](OC(C)=O)c2cc(O)c1c(O)c2	2.4 (≈ 1.61 µg/mL)	> 75	0.9 (≈ 0.602 µg/mL)	> 75	11	> 75
CC(=O)O[C@H]1C[C@@]2(C)[C@@H](C[C@@H](O)[C@H]3[C@@]4(C)CC[C@@H](O)[C@@H](C)[C@@H]4CC[C@@]32C)/C1=C(\CCC=C(C)C)C(=O)O [FUSIDIC ACID]	–	–	1.4 (≈ 0.723 µg/mL)	–	–	–
